For data set [1], the system named is Influenza A virus. As to the kind of experiment: Antiviral activity against Influenza virus A/PR/8/34 infected in MDCK cells assessed as reduction in viral titer after 48 hrs by hemagglutinination assay. Type of data set: functional, A/Puerto Rico/8/1934(H1N1). The following applies: for Activity: A/Puerto Rico/8/1934(H1N1). The essentials: (§1)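 MDCK monolayers grown to confluence in Iscove medium with 10% FBS and 2 mM L-glutamine. Infected with A/PR/8/34 at MOI 0.1 for 48 h in growth medium with 0.3% BSA, 0.22% bicarbonate and TPCK-trypsin. Compound or DMSO added at the start of infection and kept throughout. Supernatant titre measured by TCID50 on MDCK cells using hemagglutination (Reed–Muench).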

Data set [2] relates to Influenza A virus. As to the kind of experiment: Antiviral activity against Influenza virus A/PR/8/34 infected in MDCK cells assessed as reduction in viral titer at 50 uM after 48 hrs by hemagglutinination assay relative to untreated control. Type of data set: functional, A/Puerto Rico/8/1934(H1N1). The essentials: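 MDCK monolayers infected with A/PR/8/34 at MOI 0.1 for 48 h, with 50 µM compound throughout. Supernatant logTCID50 determined by hemagglutination (Reed–Muench). Fold decrease obtained by subtracting each logTCID50 from the DMSO-control value and taking the inverse log.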

Data set [3] deals with MDCK. As to the kind of experiment: Cytotoxicity against MDCK cells up to 100 uM after 48 hrs. The class given is cell-based, Canis lupus familiaris. The following applies: dog.
The subject of data set [4] is Influenza A virus. Nature of the data set: Antiviral activity against Influenza virus A/PR/8/34 infected in MDCK cells assessed as reduction in viral titer at 50 uM after 48 hrs by hemagglutinination assay. Type of data set: functional, organism-based. The following applies: A/Puerto Rico/8/1934(H1N1). The essentials: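 Confluent MDCK monolayers infected with A/PR/8/34 at MOI 0.1, with compound at 50 µM present for the entire 48 h. Viral titre in supernatants expressed as logTCID50, read by hemagglutination on MDCK cells (Reed–Muench). DMSO-treated infected cells served as control.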

Data set [5] has as its system Influenza A virus. Nature of the data set: Antiviral activity against Influenza virus A/PR/8/34 infected in MDCK cells assessed as log reduction in viral replication at 1 uM after 48 hrs by hemagglutinination assay relative to control. Type of data set: functional, A/Puerto Rico/8/1934(H1N1). In outline: as §1

Active and inactive are the calls of the source. The rule behind the calls is not given here.

In the case of `O=C(NCCc1ccccc1)c1ccccc1O`, the “log10 TCID50” value in data set [1] turned out to be 7.1. Further, the “fold change (FC)” value in data set [2] amounted to 25.

Regarding `O=C(CCc1ccccc1O)NCc1ccccc1`, in data set [1], the outcome was Active.

Consider `Nc1ccc([N+](=O)[O-])cc1C(=O)NCCCc1ccccc1`, for which, in data set [1], the outcome was Active.

As to `O=C(NCCCc1ccccc1)c1ccccc1[N+](=O)[O-]`, the “log10 TCID50” value in data set [1] was found to be 6.5. In data set [2], the “fold change (FC)” value is given as 100.

In the case of `COc1ccc(N)c(C(=O)NCCCc2ccccc2)c1`, the outcome in data set [1] was Active.

For `O=C(NCCCc1ccccc1)c1ccccc1Br`, the outcome in data set [1] was inactive.

As for `O=C(NCCCc1ccccc1)c1ccc2c(c1)OCO2`, the outcome in data set [1] was Active.

In the case of `O=C(NCCCc1ccccc1)c1ccccn1`, in data set [1], the outcome was Active.

As to `N#Cc1ccccc1C(=O)NCCCc1ccccc1`, the result in data set [1] was Active.

With `Nc1ccccc1C(=O)NCCOc1ccccc1`, the result in data set [1] was Active.

Take `O=C(CCc1ccccc1O)Nc1ccccc1`: the result in data set [1] was Active.

In the case of `O=C(NCCCc1ccccc1)c1nccc2ccccc12`, the outcome in data set [1] was Active.

With `O=C(NCCCc1ccccc1)c1ccccc1F`, in data set [1], the outcome was inactive.

For `O=C(N/N=C/c1ccc2c(c1)CCC2)c1ccccc1O`, in data set [3], the Activity result is listed as “Non-toxic”. Besides, the “log10 TCID50” value in data set [1] was found to be 7.1. Also, the result in data set [4] was Active. For the same molecule, the “fold change (FC)” value in data set [2] was determined as 25.

Regarding `O=C(NCCCc1ccccc1)c1ccc2ccccc2n1`, in data set [1], the result was Active.

Turning to `COc1ccccc1C(=O)NCCCc1ccccc1`, the “log10 TCID50” value in data set [1] amounted to 5.8. In addition, the “fold change (FC)” value in data set [2] is listed as 500.

Turning to `Cc1ccccc1C(=O)NCCCc1ccccc1`, in data set [1], the “log10 TCID50” value is reported as 6.3. In addition, in data set [2], the “fold change (FC)” value stood at 158.

Consider `O=C(NCCCc1ccccc1)c1ccccc1Cl`, for which the outcome in data set [1] was Active.

Consider `O=C(N/N=C/c1ccc2ccccc2c1)c1ccccc1O`, for which the outcome in data set [4] was Active.

In the case of `O=C(NCCCc1ccccc1)c1c(O)ccc2ccccc12`, in data set [1], the result was Active.

As to `O=C(NCCCc1ccccc1)c1ccccc1I`, the result in data set [1] was Active.

For `O=C(NCCCc1ccccc1)c1ccccc1`, the “log10 TCID50” value in data set [1] came out at 6.8. In data set [2], the “fold change (FC)” value worked out at 50.

For `O=C(CCCc1ccccc1)Nc1ccccc1O`, in data set [1], the outcome was Active.

Take `O=C(NCCCc1ccccc1)c1cccc(O)c1`: in data set [1], the “log10 TCID50” value was 6.2. For the same molecule, the “fold change (FC)” value in data set [2] stood at 200.

For `O=C(Cc1ccccc1O)NCCc1ccccc1`, in data set [1], the result was Active.

As to `CN(CCCc1ccccc1)C(=O)c1ccccc1O`, the result in data set [1] was Active.

On to `O=C(NCCCc1ccccc1)c1cc2ccccc2cn1`, for which the result in data set [1] was Active.

On to `O=C(N/N=C/c1ccccc1)c1ccccc1O`, for which the outcome in data set [4] was Active.

Turning to `Nc1ccccc1C(=O)NCCCc1ccccc1`, the Activity result in data set [3] is on record as “Non-toxic”. The outcome in data set [1] was Active. Besides, the FC in data set [5] was above 2.

As for `Nc1ccc(C(=O)NCCCc2ccccc2)c(O)c1`, in data set [1], the result was Active.

Take `O=C(NCCCCc1ccccc1)c1ccccc1O`: in data set [4], the result was Active.

On to `O=C(NCCCc1ccccc1)c1ccccc1O`, for which the Activity entry in data set [3] is listed as “Non-toxic”. Further, the “log10 TCID50” value in data set [1] was found to be 5.7. Further, in data set [2], the “fold change (FC)” value was found to be 630.

With `O=C(NCCCc1ccccc1)c1ccc(O)cc1`, the “log10 TCID50” value in data set [1] was 6.5. For the same molecule, the “fold change (FC)” value in data set [2] is 100.

With `O=C(NCCCc1ccccc1)c1cc2ccccc2cc1O`, in data set [1], the outcome was Active.

`O=C(N/N=C/c1ccc(O)cc1)c1ccccc1O`: the outcome in data set [4] was Active.

In the case of `O=C(N/N=C/c1ccc([N+](=O)[O-])cc1)c1ccccc1O`, the outcome in data set [4] was Active.

In the case of `O=C(NCCCc1ccccc1)c1ccc2ccccc2c1O`, the outcome in data set [1] was Active.

Consider `Nc1ccc(Cl)cc1C(=O)NCCCc1ccccc1`, for which the outcome in data set [1] was Active.

As for `O=C(NCCOc1ccccc1)c1ccccc1O`, the outcome in data set [1] was Active.

As to `O=C(N/N=C/c1ccc(Cl)cc1)c1ccccc1O`, the outcome in data set [4] was Active.

For the molecule `COc1ccc(/C=N/NC(=O)c2ccccc2O)cc1`, the outcome in data set [4] was Active.
